Screens (PubChem BioAssay)
Only some compounds are listed: those with a hit (about 29% of all), similar ones and a draw of the others.
CYP2C9 inh = human CYP2C9 inhibition. P11712. CYP2C9 Supersomes, luciferin-H conversion, luminescence. inhibition, % at 5 µM. actives 20% (n = 96,000);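 active = blocking of liver enzyme CYP2C9 beyond about 50% at 5 µM, limit read from the data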
Target sequence (P11712 whole entry, looked up): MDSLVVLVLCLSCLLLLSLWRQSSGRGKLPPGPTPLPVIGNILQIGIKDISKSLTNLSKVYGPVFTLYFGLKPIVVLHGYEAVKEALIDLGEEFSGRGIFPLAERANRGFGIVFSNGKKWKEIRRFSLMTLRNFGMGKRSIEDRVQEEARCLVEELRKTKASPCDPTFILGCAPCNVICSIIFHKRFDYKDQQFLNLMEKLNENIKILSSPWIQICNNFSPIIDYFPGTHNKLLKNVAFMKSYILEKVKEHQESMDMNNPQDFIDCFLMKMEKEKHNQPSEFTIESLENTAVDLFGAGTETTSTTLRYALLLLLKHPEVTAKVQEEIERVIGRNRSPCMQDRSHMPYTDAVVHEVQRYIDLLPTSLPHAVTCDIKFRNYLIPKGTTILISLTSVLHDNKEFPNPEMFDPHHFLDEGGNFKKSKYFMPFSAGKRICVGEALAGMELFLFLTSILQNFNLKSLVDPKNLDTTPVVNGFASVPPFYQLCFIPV
CYP2C19 inhib = inhibitors of human CYP2C19; CYP2C19 Supersomes, luciferin-H EGE luminescence, 30 min; inhibition, % at 5 µM; actives 21% (n = 96,000); P33261;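 active = CYP2C19 inhibition above a set limit at 5 µM in the primary screen, cut at about 50% in these data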;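 note: plate controls were negative control wells for no effect and 2.5 mM tranylcypromine positive control for full effect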
CYP2C9 activ = activators of human CYP2C9; recombinant CYP2C9, luciferin-H conversion, luminescence; stronger effect = higher value; factor 1 = untreated enzyme, 0 = blocked; actives 1.4% (n = 96,000); P11712; AID 1024; activation factor at 5 µM;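 active = activation factor of 2 or more for CYP2C9 at a 5 µM dose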;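 note: 0 = sulfaphenazole-blocked wells and 1 = vehicle-only wells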
tolC growth inh = E. coli tolC mutant growth inhibition | E. coli BW25113 tolC mutant growth, OD615 | growth inhibition, % at 10 µM (by protocol) | actives 2.2% (n = 65,000) | AID 573;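 active = growth inhibition at or above a cutoff equal to the mean over every tested compound plus 3 SD, cut at about 60% in these data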;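 note: growth measured after 20 h incubation at 37 °C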
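Test system: tolC-deleted E. coli BW25113 | Medium: LB with kanamycin 50 µg/mL | Compound dosing: Single concentration, 10 µM final per compound | Schedule: 37 °C, 20 h exposure | Measured by: OD at 615 nm | Evaluation: Percent growth inhibition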
E coli WT exp = blocks growth of wild type E. coli BW25113; growth inhibition, % at 100 µM; actives 0.15% (n = 98,000); OD600 absorbance; AID 710;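 active = growth inhibition above about 50% at one test dose, limit read from the data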;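 note: growth measured after 20 h incubation at 37 °C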
CYP2C19 act = cytochrome P450 2C19 (human) activation. P33261. 96,000 tested, under 10 active. AID 1025. activation factor at 5 µM. recombinant CYP2C19, luciferin-H EGE luminescence; stronger effect = higher value; 0 = fully inhibited enzyme, 1 = untreated enzyme;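 active = activation factor of at least 2 at 5 µM in the primary screen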;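 note: 0 = wells with 2.5 mM tranylcypromine and 1 = vehicle-only wells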
The depositor's hits bear a star.

CC(C)(C)n1cnc2cc(NS(=O)(=O)c3ccc(Br)cc3)ccc21 was read as CYP2C9 inh 99*, CYP2C19 inhib 100*, CYP2C9 activ 0, tolC growth inh 37, E coli WT exp 4 and CYP2C19 act 0.
Screening CCCCc1ccc(Nc2nc(CCC)cc(=O)[nH]2)cc1 returned CYP2C9 inh 20, CYP2C19 inhib 6, CYP2C9 activ 0.8, tolC growth inh 100*, E coli WT exp 2 and CYP2C19 act 0.9.
`S=c1[nH]nc(-c2ccncc2)n1Cc1ccccc1` gave CYP2C9 inh 31, CYP2C19 inhib -6, CYP2C9 activ 0.7, tolC growth inh -4, E coli WT exp 6 and CYP2C19 act 1.1.
`COc1ccccc1NC(=O)CCSc1nnnn1C` gave CYP2C9 inh -3, CYP2C19 inhib 7, CYP2C9 activ 1, tolC growth inh -13, E coli WT exp 2 and CYP2C19 act 0.9.
Screening CCCS(=O)(=O)N1CCN(c2ccccn2)CC1 returned CYP2C9 inh 40, CYP2C19 inhib 69*, CYP2C9 activ 0.6, tolC growth inh -15, E coli WT exp 3 and CYP2C19 act 0.3.
For COc1ccc(Oc2ccc(S(=O)(=O)N3CCCCC3)cc2S(=O)(=O)N2CCCCC2)cc1 the results were tolC growth inh 23.
O=C(NCCSc1ccccc1)c1ccccc1 was read as CYP2C9 inh 45, CYP2C19 inhib 84*, CYP2C9 activ 0.5, tolC growth inh 9, E coli WT exp 7 and CYP2C19 act 0.2.
`Cn1c(NC(=O)c2ccco2)cc(=O)n(C)c1=O` gave CYP2C9 inh 4, CYP2C19 inhib 2, CYP2C9 activ 1, tolC growth inh -6, E coli WT exp -3 and CYP2C19 act 1.
For CCOC(=O)CCc1nc2ccccc2[nH]1 the results were CYP2C9 inh 24, CYP2C19 inhib 69*, CYP2C9 activ 0.8, tolC growth inh -1, E coli WT exp 9 and CYP2C19 act 0.3.
For O=C(O)CN(Cc1ccccc1)S(=O)(=O)c1ccc(F)cc1 the results were CYP2C9 inh 47, CYP2C19 inhib -15, CYP2C9 activ 0.5, tolC growth inh -10, E coli WT exp 5 and CYP2C19 act 1.2.
Screening COC(=O)C1=C(C)N(CCc2ccc(OC)cc2)C(=O)C1 returned CYP2C9 inh 14, CYP2C19 inhib 78*, CYP2C9 activ 0.9, tolC growth inh -14, E coli WT exp -4 and CYP2C19 act 0.2.
For Cc1cc(C)cc(NS(=O)(=O)c2ccc(NC(=S)NC(=O)c3ccc(Br)o3)cc2)c1 the results were CYP2C9 inh 74*, CYP2C19 inhib 27, CYP2C9 activ 0.3, E coli WT exp -7 and CYP2C19 act 0.7.
Screening COc1ccc(CCNS(=O)(=O)c2cccs2)cc1 returned CYP2C9 inh 90*, CYP2C19 inhib 99*, CYP2C9 activ 0.1, tolC growth inh 7, E coli WT exp 7 and CYP2C19 act 0.
`CCOc1ccccc1C(=O)NC(C(=O)Nc1ccccc1N1CCOCC1)C(C)C` (stereo unspecified) gave CYP2C9 inh 73*, CYP2C19 inhib 38, CYP2C9 activ 0.3, tolC growth inh 8, E coli WT exp -2 and CYP2C19 act 0.6.
`CN(C(=O)c1cccc(C#N)c1)c1nnc(-c2cnccn2)s1` gave CYP2C9 inh -5, CYP2C19 inhib 9, CYP2C9 activ 1, tolC growth inh -5, E coli WT exp 7 and CYP2C19 act 0.9.
Screening CCSc1nnc(NC(=O)c2csc3c2CCCC3)s1 returned CYP2C9 inh 0, CYP2C19 inhib -2, CYP2C9 activ 1, tolC growth inh -4, E coli WT exp -5 and CYP2C19 act 1.
`CC1CN(c2nnnn2-c2ccccc2)CC(C)O1` (stereo unspecified) gave CYP2C9 inh -2, CYP2C19 inhib 74*, CYP2C9 activ 1, tolC growth inh -7, E coli WT exp -5 and CYP2C19 act 0.3.
Screening CCOc1ccc(C2=CS/C(=C(\C#N)c3nnc4n3CCCCC4)N2CC)cc1 returned CYP2C9 inh 18, CYP2C19 inhib 54*, CYP2C9 activ 0.8, tolC growth inh 12, E coli WT exp -7 and CYP2C19 act 0.5.
`COc1ccc(S(=O)(=O)Nc2ccc(C)cc2)cc1N(C)S(=O)(=O)c1ccc(Cl)cc1` gave CYP2C9 inh 62*, CYP2C19 inhib 71*, CYP2C9 activ 0.4, E coli WT exp -16 and CYP2C19 act 0.3.
`C/C(Cn1nc([N+](=O)[O-])cc1C)=N\NC(=O)c1ccc(C(C)(C)C)cc1` gave CYP2C9 inh 38, CYP2C19 inhib 21, CYP2C9 activ 0.6, E coli WT exp 7 and CYP2C19 act 0.8.
Screening Cc1ccc(NC2OC(C(O)CO)C(O)C2O)cc1[N+](=O)[O-] (stereo unspecified) returned CYP2C9 inh -8, CYP2C19 inhib -17, CYP2C9 activ 1.1, E coli WT exp -4 and CYP2C19 act 1.2.
Screening CC(=O)N1CCN(S(=O)(=O)c2ccc(S(=O)(=O)NC3CC3)cc2)CC1 returned CYP2C9 inh -3, CYP2C19 inhib -5, CYP2C9 activ 1, tolC growth inh -15, E coli WT exp 4 and CYP2C19 act 1.1.
For COc1ccc(CNC(=O)c2ccc(NC(=O)CC3SC(N4CCCC4)=NC3=O)cc2)cc1 (stereo unspecified) the results were CYP2C9 inh -2, CYP2C19 inhib 13, CYP2C9 activ 1, E coli WT exp 0 and CYP2C19 act 0.9.
`CCN(Cc1ccccc1)S(=O)(=O)c1ccc(S(=O)(=O)N2CCN(CCC#N)CC2)cc1` gave CYP2C9 inh -3, CYP2C19 inhib -26, CYP2C9 activ 1, tolC growth inh -7, E coli WT exp -5 and CYP2C19 act 1.3.
Screening CC1=C(C(=O)OCc2ccc3c(c2)OCO3)C(c2ccc(Cl)cc2)NC(=O)N1 (stereo unspecified) returned CYP2C9 inh 42, CYP2C19 inhib 19, CYP2C9 activ 0.6, tolC growth inh 32 and CYP2C19 act 0.8.
Screening CS/C(=N\S(=O)(=O)c1ccc(N)cc1)NS(=O)(=O)c1cccs1 returned CYP2C9 inh 42, CYP2C19 inhib 9, CYP2C9 activ 0.6, tolC growth inh -6, E coli WT exp 6 and CYP2C19 act 0.9.
`OC(COCc1ccccc1)CN1CCN(c2ccccc2)CC1` (stereo unspecified) gave CYP2C9 inh -14, CYP2C19 inhib 4, CYP2C9 activ 1.1, tolC growth inh -14, E coli WT exp 1 and CYP2C19 act 1.
Screening CCC1CCCCN1C(=O)CSc1nnc(CNC(=O)COc2ccc(Cl)cc2)o1 (stereo unspecified) returned CYP2C9 inh 62*, CYP2C19 inhib 45, CYP2C9 activ 0.4, tolC growth inh -2, E coli WT exp 5 and CYP2C19 act 0.5.
Screening O=C(Nc1cccc(C(F)(F)F)c1)N1CCC(c2nc(-c3ccc(F)cc3)no2)CC1 returned CYP2C9 inh 56*, CYP2C19 inhib 41, CYP2C9 activ 0.4, tolC growth inh 89*, E coli WT exp -1 and CYP2C19 act 0.6.
